According to ChEMBL document CHEMBL1150133, “New saponins from the starfish Certonardoa semiregularis” (J Nat Prod, 2002):
Values after ≈ are worked out from the molar mass of the structure shown.

Experiments:
[1] = Cytotoxicity against african green monkey Vero cells after 3 days by MTT assay; format: cell-based; conditions: chlorocebus sabaeus
Outline: (§1)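 Confluent Vero cells were infected at 100 CCID50 per well, or mock-infected, with 1 h adsorption at 37 °C. Compound in DMEM/2% FBS was added in duplicate per concentration, followed by 3 days at 37 °C. Viability was read by MTT, and EC50 for CPE inhibition and CC50 for cytocidal effect were calculated.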

Human alphaherpesvirus 2 = assay: Antiviral activity against HSV2 MS infected in african green monkey Vero cells assessed as inhibition of virus-induced cytopathic effect after 3 days by MTT assay; format: functional, organism-based; conditions: Human alphaherpesvirus 2, MS, 72 h; outline: as §1
Human alphaherpesvirus 1 = assay: Antiviral activity against HSV1 F infected in african green monkey Vero cells assessed as inhibition of virus-induced cytopathic effect after 3 days by MTT assay; format: functional, organism-based; conditions: Human alphaherpesvirus 1, F, 72 h; outline: as §1
[2] = tested on: Vesicular stomatitis Indiana virus; assay: Antiviral activity against Vesicular stomatitis Indiana virus infected in human HeLa assessed as inhibition of virus-induced cytopathic effect after 2 days by MTT assay; format: functional, organism-based; conditions: 48 h
Outline: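 CPE-inhibition assay with VSV strain Indiana (stock grown in HeLa cells) on confluent HeLa cells (DMEM/5% FBS, gentamycin) in 96-well plates. Infection at 100 CCID50 per well with 30 min adsorption at 37 °C, then the compound in DMEM/2% FBS, duplicate wells per concentration, 2 days at 37 °C. Viability read by MTT; EC50 is the concentration giving 50% protection. Mock-infected wells gave CC50.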

[3] = tested on: Human immunodeficiency virus 1; assay: Antiviral activity against HIV1 3B infected in human MT4 cells assessed as inhibition of virus-induced cytopathic effect after 5 days by MTT assay; format: functional, organism-based; conditions: Human immunodeficiency virus 1, 3B, MT4, 120 h
Outline: (§2)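 MT-4 cells (RPMI 1640/10% FBS), HIV-infected or mock-infected, were plated with 2× concentrated test samples and kept 5 days at 37 °C. Cells were inspected microscopically, then MTT was added for 1 h, dissolved in acidified 2-propanol, and read at 540 nm (690 nm reference). EC50 (50% protection) came from infected wells and CC50 (50% viability loss) from mock-infected wells.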

[4] = Cytotoxicity against human MT4 cells after 5 days by MTT assay; format: cell-based; outline: as §2
[5] = tested on: Human immunodeficiency virus 2; assay: Antiviral activity against HIV2 ROD infected in human MT4 cells assessed as inhibition of virus-induced cytopathic effect after 5 days by MTT assay; format: functional, organism-based; conditions: Human immunodeficiency virus 2, ROD, MT4, 120 h; outline: as §2
Coxsackievirus B3 = assay: Antiviral activity against Coxsackievirus B3 Nancy infected in human HeLa assessed as inhibition of virus-induced cytopathic effect after 2 days by MTT assay; format: functional, organism-based; conditions: Enterovirus B, 48 h
Outline: (§3)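 In HeLa cells, virus-induced CPE inhibition was run with infected or mock-infected wells, 30 min virus adsorption, and compound in DMEM/2% FBS in duplicate per concentration. After 2 days at 37 °C, MTT read-out gave EC50 from infected wells and CC50 from mock-infected wells.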

[6] = Cytotoxicity against human HeLa cells after 2 days by MTT assay; format: cell-based; outline: as §3
[7] = tested on: Encephalomyocarditis virus; assay: Antiviral activity against Encephalomyocarditis virus EMC infected in human HeLa assessed as inhibition of virus-induced cytopathic effect after 2 days by MTT assay; format: functional, organism-based; conditions: Cardiovirus A, 48 h; outline: as §3

| Compound | CC50 at 72 h [1] | EC50 (Human alphaherpesvirus 2) | EC50 (Human alphaherpesvirus 1) | EC50 [2] | EC50 [3] | CC50 at 120 h [4] | EC50 [5] | EC50 (Coxsackievirus B3) | CC50 at 48 h [6] | EC50 [7] |
| --- | --- | --- | --- | --- | --- | --- | --- | --- | --- | --- |
| Nc1ccn([C@@H]2O[C@H](CO)[C@@H](O)[C@@H]2O)c(=O)n1 [CYTARABINE] | 4.8 µg/mL (≈ 19.7 µM) | 3 µg/mL (≈ 12.3 µM) | 1.6 µg/mL (≈ 6.58 µM) | – | – | – | – | – | – | – |
| CO[C@H]1[C@H](O[C@H]2[C@H](O[C@@H](CC[C@@H](C)[C@H]3C[C@@H](O)[C@@H]4[C@]3(C)CC[C@@H]3[C@@]5(C)CC[C@H](O)[C@H](O)[C@@H]5[C@@H](O)C[C@]34O)C(C)C)O[C@H](CO)[C@@H]2O)OC[C@@H](OC)[C@@H]1O [CERTONARDOSIDE F] | > 100 µg/mL | > 100 µg/mL | > 100 µg/mL | > 64.8 µg/mL | > 39.7 µg/mL | 39.7 µg/mL (≈ 52.2 µM) | > 39.7 µg/mL | > 64.8 µg/mL | 64.8 µg/mL (≈ 85.2 µM) | > 64.8 µg/mL |
| Cc1cn([C@H]2C[C@H](N=[N+]=[N-])[C@@H](CO)O2)c(=O)[nH]c1=O [ZIDOVUDINE] | – | – | – | – | 0.001 µg/mL (≈ 0.00374 µM) | 1.9 µg/mL (≈ 7.11 µM) | 0.007 µg/mL (≈ 0.0262 µM) | – | – | – |
| O=c1[nH]cnc2c1ncn2[C@H]1CC[C@@H](CO)O1 [DIDANOSINE] | – | – | – | – | 2.1 µg/mL (≈ 8.89 µM) | > 100 µg/mL | 11 µg/mL (≈ 46.6 µM) | – | – | – |
| C=C(CC[C@@H](C)[C@H]1C[C@@H](O)[C@@H]2[C@]1(C)CC[C@@H]1[C@@]3(C)CC[C@H](O)[C@H](O)[C@@H]3[C@@H](O)C[C@]12O)C(C)CO[C@@H]1OC[C@@H](O)[C@H](OS(=O)(=O)[O-])[C@H]1O[C@@H]1OC[C@@H](O)[C@H](O)[C@H]1OC.[Na+] (some centres undefined) [CERTONARDOSIDE A] | > 100 µg/mL | > 100 µg/mL | > 100 µg/mL | > 100 µg/mL | > 6.8 µg/mL | 6.8 µg/mL | > 6.8 µg/mL | > 100 µg/mL | > 100 µg/mL | > 100 µg/mL |
| CO[C@H]1[C@H](O[C@H]2[C@H](O[C@@H](CC[C@@H](C)[C@H]3C[C@@H](O)[C@H]4[C@@H]5C[C@H](O)[C@H]6[C@@H](O)[C@@H](O)CC[C@]6(C)[C@H]5CC[C@@]43C)C(C)C)O[C@H](CO)[C@@H]2O)OC[C@@H](OC)[C@@H]1O [CERTONARDOSIDE I] | > 100 µg/mL | > 100 µg/mL | > 100 µg/mL | > 59.9 µg/mL | > 42.5 µg/mL | 42.5 µg/mL (≈ 57.1 µM) | > 42.5 µg/mL | > 59.9 µg/mL | 59.9 µg/mL (≈ 80.4 µM) | > 59.9 µg/mL |
| Nc1ccn([C@H]2CC[C@@H](CO)O2)c(=O)n1 [ZALCITABINE] | – | – | – | – | 0.1 µg/mL (≈ 0.473 µM) | 11 µg/mL (≈ 52.1 µM) | 0.1 µg/mL (≈ 0.473 µM) | – | – | – |
| CO[C@@H]1CO[C@@H](OCC[C@@H](CC[C@@H](C)[C@H]2[C@@H](O)[C@@H](O)[C@H]3[C@@H]4C[C@H](OS(=O)(=O)[O-])[C@H]5[C@@H](O)[C@@H](O)CC[C@]5(C)[C@H]4CC[C@]23C)C(C)C)[C@H](O)[C@H]1O.[Na+] [CERTONARDOSIDE K] | > 100 µg/mL | 82.1 µg/mL | 97.8 µg/mL | > 57.9 µg/mL | > 100 µg/mL | > 100 µg/mL | > 100 µg/mL | > 57.9 µg/mL | 57.9 µg/mL | > 57.9 µg/mL |
| NC(=O)c1ncn([C@@H]2O[C@H](CO)[C@@H](O)[C@H]2O)n1 [RIBAVIRIN] | – | – | – | 13.7 µg/mL (≈ 56.1 µM) | – | – | – | 236 µg/mL (≈ 968 µM) | 300 µg/mL (≈ 1230 µM) | 27.2 µg/mL (≈ 111 µM) |
| CO[C@H]1[C@H](O[C@H]2[C@H](O[C@@H](CC[C@@H](C)[C@H]3C[C@@H](O)[C@@H]4[C@]3(C)CC[C@@H]3[C@@]5(C)CC[C@H](O)[C@H](O)[C@@H]5[C@@H](OS(=O)(=O)[O-])C[C@]34O)C(C)C)O[C@H](CO)[C@@H]2O)OC[C@@H](OC)[C@@H]1O.[Na+] [CERTONARDOSIDE G] | > 100 µg/mL | > 100 µg/mL | > 100 µg/mL | > 100 µg/mL | > 100 µg/mL | > 100 µg/mL | > 100 µg/mL | > 100 µg/mL | > 100 µg/mL | > 100 µg/mL |
| C=C(CC[C@@H](C)[C@H]1C[C@@H](O)[C@@H]2[C@]1(C)CC[C@@H]1[C@@]3(C)CC[C@H](O)C[C@@H]3[C@@H](O)C[C@]12O)C(C)CO[C@@H]1OC[C@@H](O)[C@H](OS(=O)(=O)[O-])[C@H]1O[C@@H]1OC[C@@H](O)[C@H](O)[C@H]1OC.[Na+] (some centres undefined) [CERTONARDOSIDE C] | 97.5 µg/mL | > 97.5 µg/mL | > 97.5 µg/mL | > 100 µg/mL | > 1.4 µg/mL | 1.4 µg/mL | > 1.4 µg/mL | > 100 µg/mL | > 100 µg/mL | > 100 µg/mL |
| CO[C@@H]1CO[C@@H](OCC[C@@H](CC[C@@H](C)[C@H]2[C@@H](O)[C@@H](O)[C@@H]3[C@]2(C)CC[C@@H]2[C@@]4(C)CC[C@H](O)[C@H](O)[C@@H]4[C@@H](OS(=O)(=O)[O-])C[C@]23O)C(C)C)[C@H](O)[C@H]1O.[Na+] [CERTONARDOSIDE J] | > 100 µg/mL | 82.3 µg/mL | 81.1 µg/mL | > 58.8 µg/mL | > 67.4 µg/mL | 67.4 µg/mL | > 67.4 µg/mL | > 58.8 µg/mL | 58.8 µg/mL | > 58.8 µg/mL |
| C=C(CC[C@@H](C)[C@H]1C[C@@H](O)[C@@H]2[C@]1(C)CC[C@@H]1[C@@]3(C)CC[C@H](O)[C@H](O)[C@@H]3[C@@H](O)C[C@]12O)C(C)CO[C@@H]1OC[C@@H](O)[C@H](O)[C@H]1O[C@@H]1OC[C@@H](O)[C@H](O)[C@H]1OC (some centres undefined) [ACODONTASTEROSIDE G] | > 100 µg/mL | 94.5 µg/mL (≈ 125 µM) | 86.1 µg/mL (≈ 113 µM) | > 51.5 µg/mL | > 42.5 µg/mL | 42.5 µg/mL (≈ 56 µM) | > 42.5 µg/mL | > 51.5 µg/mL | 51.5 µg/mL (≈ 67.9 µM) | > 51.5 µg/mL |
| Nc1nc2c(ncn2COCCO)c(=O)[nH]1 [ACYCLOVIR] | > 10 µg/mL | 2.4 µg/mL (≈ 10.7 µM) | 0.8 µg/mL (≈ 3.55 µM) | – | – | – | – | – | – | – |
| CO[C@H]1[C@H](O[C@H]2[C@H](OC[C@@H](C)[C@H](C)/C=C/[C@@H](C)[C@H]3C[C@@H](O)[C@@H]4[C@]3(C)CC[C@@H]3[C@@]5(C)CC[C@H](O)[C@H](O)[C@@H]5[C@@H](O)C[C@]34O)OC[C@@H](O)[C@@H]2OS(=O)(=O)[O-])OC[C@@H](O)[C@@H]1O.[Na+] [CERTONARDOSIDE D] | 79.9 µg/mL | > 79.9 µg/mL | > 79.9 µg/mL | > 100 µg/mL | > 100 µg/mL | > 100 µg/mL | > 100 µg/mL | > 100 µg/mL | > 100 µg/mL | > 100 µg/mL |
